# ChEMBL document CHEMBL2203235, “Optimization of a natural product-based class of γ-secretase modulators” (J Med Chem, 2012)
# Assays:
# CHO-2B7 [1] = experiment: Modulation of gamma secretase in CHO-2B7 cells assessed as reduction in amyloid beta 40 level at 20 mM after 5 hrs by MSD ELISA; format: cell-based; design: scale not given: the % may be the effect or the level left; settings: Cricetulus griseus
# Liver microsomes = experiment: Metabolic stability in human liver microsomes at 1 uM after 60 mins by LC/MS/MS analysis; settings: 1 h
# [2] = Modulation of gamma secretase in CHO-2B7 cells assessed as reduction in amyloid beta 42 level after 5 hrs by MSD ELISA; format: cell-based; settings: Cricetulus griseus, CHO-2B7, 5 h
# CHO-2B7 [3] = experiment: Modulation of gamma secretase in CHO-2B7 cells assessed as reduction in amyloid beta 42 level at 4 uM after 5 hrs by MSD ELISA; format: cell-based; design: scale not given: the % may be the effect or the level left; settings: Cricetulus griseus
# CHO-2B7 [4] = experiment: Modulation of gamma secretase in CHO-2B7 cells assessed as reduction in amyloid beta 40 level at 4 uM after 5 hrs by MSD ELISA; format: cell-based; design: scale not given: the % may be the effect or the level left; settings: Cricetulus griseus
# [5] = Drug uptake in CD1 mouse brain at 3 mg/kg, iv at 6 hrs; format: ADME, organism-based; design: dose 3 mg/kg, route intravenous; settings: read-out: Drug uptake
# Method in brief: (§1)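 CD-1 mice dosed by the IV route. Plasma and brain drug concentrations were measured at 6 h post dose, or at 2 h for one analogue. The brain-to-plasma ratio was calculated from these concentrations and used to rank CNS penetration.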
# [6] = Modulation of gamma secretase in CHO-2B7 cells assessed as reduction in amyloid beta 40 level after 5 hrs by MSD ELISA; format: cell-based; settings: Cricetulus griseus, CHO-2B7, 5 h
# [7] = Plasma concentration in CD1 mouse at 3 mg/kg, iv at 6 hrs; format: ADME, organism-based; design: dose 3 mg/kg, route intravenous; method in brief: as §1
# [8] = Ratio of drug uptake in brain to plasma in CD1 mouse at 3 mg/kg, iv at 6 hrs; format: ADME, organism-based; design: dose 3 mg/kg, route intravenous; settings: brain and plasma, read-out: BPR; method in brief: as §1
# [9] = Metabolic stability in human liver microsomes assessed as compound remaining at 1 uM at 60 mins by LC/MS/MS analysis in absence of NADPH; format: ADME, Microsome; settings: liver microsomes, read-out: Stability
# Method in brief: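 Human liver microsomes were run without NADPH as a qualitative read of susceptibility to enzymatic hydrolysis. The read-out was percent parent remaining at 60 min.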
# [10] = Inhibition of gamma secretase in CHO-2B7 cells assessed as reduction in total amyloid beta level after 5 hrs by MSD ELISA; format: cell-based; settings: Cricetulus griseus, CHO-2B7, 5 h
# CHO [11] = experiment: Modulation of gamma secretase in CHO cells expressing human APP assessed as amyloid beta (1 to 40) level at 2 uM after 6 hrs by LC/MS/MS analysis (reference value: 10.2 ng); format: cell-based; settings: Cricetulus griseus
# Method in brief: (§2)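 Cells were treated at 3 μM or 2 μM. Secreted Aβ peptides (Aβ37, 38, 39, 40, 42) were quantified by immunoprecipitation followed by LC/MS/MS. Changes are expressed relative to vehicle-treated cells.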
# Mus musculus [12] = experiment: Antialzheimer activity in CD1 mouse assessed as reduction in amyloid beta 38 level at 10 mg/kg, po QD for 5 days at 8 hrs post-last dose relative to vehicle-treated control; design: scale not given: the % may be the effect or the level left
# CHO [13] = experiment: Modulation of gamma secretase in CHO cells expressing human APP assessed as reduction in amyloid beta (1 to 42) level at 2 uM after 6 hrs by LC/MS/MS analysis relative to control; format: cell-based; design: scale not given: the % may be the effect or the level left; settings: Cricetulus griseus; method in brief: as §2
# Mus musculus [14] = experiment: Antialzheimer activity in CD1 mouse assessed as reduction in amyloid beta 40 level at 50 mg/kg, po QD for 5 days at 8 hrs post-last dose relative to vehicle-treated control; design: scale not given: the % may be the effect or the level left
# Mus musculus [15] = experiment: Antialzheimer activity in CD1 mouse assessed as reduction in amyloid beta 40 level at 100 mg/kg, po at 6 hrs relative to vehicle-treated control; format: functional; design: scale not given: the % may be the effect or the level left
# Method in brief: (§3)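 CD-1 mice received a single IP or PO dose (n = 12 per group) and were sampled at 6 h. Plasma and brain drug concentrations were measured in μM. Aβ42, Aβ40 and Aβ38 in brain homogenate are expressed as percent lowering versus vehicle. Statistical significance was assessed against vehicle.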
# Mus musculus [16] = experiment: Antialzheimer activity in CD1 mouse assessed as reduction in amyloid beta 42 level at 30 mg/kg, po at 6 hrs relative to vehicle-treated control; format: functional; design: scale not given: the % may be the effect or the level left; method in brief: as §3
# Mus musculus [17] = experiment: Antialzheimer activity in CD1 mouse assessed as reduction in amyloid beta 42 level at 10 mg/kg, po QD for 5 days at 8 hrs post-last dose relative to vehicle-treated control; design: scale not given: the % may be the effect or the level left
# CHO [18] = experiment: Modulation of gamma secretase in CHO cells expressing human APP assessed as increase in amyloid beta (1 to 37) level at 2 uM after 6 hrs by LC/MS/MS analysis relative to control; format: cell-based; settings: Cricetulus griseus; method in brief: as §2
# Mus musculus [19] = experiment: Antialzheimer activity in CD1 mouse assessed as reduction in amyloid beta 38 level at 50 mg/kg, po QD for 5 days at 8 hrs post-last dose relative to vehicle-treated control; design: scale not given: the % may be the effect or the level left
# Mus musculus [20] = experiment: Antialzheimer activity in CD1 mouse assessed as reduction in amyloid beta 42 level at 100 mg/kg, po at 6 hrs relative to vehicle-treated control; format: functional; design: scale not given: the % may be the effect or the level left; method in brief: as §3
# CHO [21] = experiment: Modulation of gamma secretase in CHO cells expressing human APP assessed as increase in amyloid beta (1 to 39) level at 2 uM after 6 hrs by LC/MS/MS analysis relative to control; format: cell-based; settings: Cricetulus griseus; method in brief: as §2
# CHO [22] = experiment: Modulation of gamma secretase in CHO cells expressing human APP assessed as reduction amyloid beta (1 to 38) level at 2 uM after 6 hrs by LC/MS/MS analysis relative to control; format: cell-based; design: scale not given: the % may be the effect or the level left; settings: Cricetulus griseus; method in brief: as §2
# Mus musculus [23] = experiment: Antialzheimer activity in CD1 mouse assessed as reduction in amyloid beta 40 level at 10 mg/kg, po QD for 5 days at 8 hrs post-last dose relative to vehicle-treated control; design: scale not given: the % may be the effect or the level left
# Mus musculus [24] = experiment: Antialzheimer activity in CD1 mouse assessed as reduction in amyloid beta 38 level at 100 mg/kg, po at 6 hrs relative to vehicle-treated control; format: functional; design: scale not given: the % may be the effect or the level left; method in brief: as §3
# Mus musculus [25] = experiment: Antialzheimer activity in CD1 mouse assessed as reduction in amyloid beta 38 level at 30 mg/kg, po at 6 hrs relative to vehicle-treated control; format: functional; design: scale not given: the % may be the effect or the level left; method in brief: as §3
# [26] = Modulation of gamma secretase in CHO-2B7 cells assessed as reduction in amyloid beta 38 level after 5 hrs by MSD ELISA; format: cell-based; settings: Cricetulus griseus, CHO-2B7, 5 h
# SUP-T1 = experiment: Inhibition of notch-mediated NICD release in human SUP-T1 cells at 4 uM after 18 hrs by immunoblotting assay; format: cell-based
# Mus musculus [27] = experiment: Antialzheimer activity in CD1 mouse assessed as reduction in amyloid beta 40 level at 30 mg/kg, po at 6 hrs relative to vehicle-treated control; format: functional; design: scale not given: the % may be the effect or the level left; method in brief: as §3
# [28] = Modulation of gamma-secretase assessed as increase in amyloid beta 38 level by cell based assay
# [29] = Modulation of gamma-secretase assessed as reduction in amyloid beta 40 level by cell based assay
# [30] = Modulation of gamma-secretase assessed as reduction in amyloid beta 42 level by cell based assay
# CHO-2B7 [31] = experiment: Modulation of gamma secretase in CHO-2B7 cells assessed as reduction in amyloid beta 40 level at 100 uM after 5 hrs by MSD ELISA; format: cell-based; design: scale not given: the % may be the effect or the level left; settings: Cricetulus griseus
smiles,measurement,setting,value
CCO[C@@H]([C@H]1C[C@@H](C)[C@H]2[C@H](O1)[C@H](O)[C@@]1(C)[C@@H]3CC[C@H]4C(C)(C)[C@@H](O[C@H]5CN(CC(F)(F)F)CCO5)CC[C@@]45C[C@@]35CC[C@]21C)C(C)(C)O,Activity,CHO-2B7 [1],44%
same,Stability,Liver microsomes,Stable
same,IC50,[2],2.3 µM
C[C@@H]1C[C@H]([C@H](O)C(C)(C)O)O[C@H]2[C@H]1[C@@]1(C)CC[C@@]34C[C@@]35CC[C@H](O[C@H]3CN(C(=O)CC6CC6)CCO3)C(C)(C)[C@@H]5CC[C@H]4[C@]1(C)[C@H]2O,Activity,CHO-2B7 [3],40%
same,IC50,[2],0.07 µM
CCO[C@@H]([C@H]1C[C@@H](C)[C@H]2[C@H](O1)[C@H](O)[C@@]1(C)[C@@H]3CC[C@H]4C(C)(C)[C@@H](OC(=O)NCCN5CCC5)CC[C@@]45C[C@@]35CC[C@]21C)C(C)(C)O,Stability,Liver microsomes,Stable
same,Activity,CHO-2B7 [4],41%
same,IC50,[2],0.22 µM
CCO[C@@H]([C@H]1C[C@@H](C)[C@H]2[C@H](O1)[C@H](O)[C@@]1(C)[C@@H]3CC[C@H]4C(C)(C)[C@@H](O[C@H]5CN(C6COC6)CCO5)CC[C@@]45C[C@@]35CC[C@]21C)C(C)(C)O,concentration at 6 h,[5],0.012 µM
same,IC50,[6],4.6 µM
same,Stability,Liver microsomes,Stable
same,concentration at 6 h,[7],0.024 µM
same,Kp at 6 h,[8],0.5
same,IC50,[2],0.27 µM
same,"remaining at 1 h, 1 µM",[9],94%
CCO[C@@H]([C@H]1C[C@@H](C)[C@H]2[C@H](O1)[C@H](O)[C@@]1(C)[C@@H]3CC[C@H]4C(C)(C)[C@@H](O[C@H]5CN(C6CN(C)C6)CCO5)CC[C@@]45C[C@@]35CC[C@]21C)C(C)(C)O,IC50,[10],14 µM
same,Activity,CHO [11],11.4 ng
same,IC50,[6],2.1 µM
same,Activity,Mus musculus [12],13%
same,Activity,CHO [13],83%
same,Activity,Mus musculus [14],10%
same,Activity,Mus musculus [15],15%
same,Activity,Mus musculus [16],16%
same,Activity,Mus musculus [17],9%
same,Activity,CHO [18],380%
same,Activity,Mus musculus [19],38%
same,Activity,Mus musculus [20],26%
same,Activity,CHO [21],530%
same,Activity,CHO [22],33%
same,Activity,Mus musculus [23],7%
same,Activity,Mus musculus [24],31%
same,Activity,Mus musculus [25],16%
same,IC50,[26],0.16 µM
same,inhibition,SUP-T1,0%
same,IC50,[2],0.1 µM
same,Activity,Mus musculus [27],9%
CCO[C@@H]([C@H]1C[C@@H](C)[C@H]2[C@H](O1)[C@H](O)[C@@]1(C)[C@@H]3CC[C@H]4C(C)(C)[C@@H](O[C@H]5CNCCO5)CC[C@@]45C[C@@]35CC[C@]21C)C(C)(C)O,concentration at 6 h,[5],0.32 µM
same,IC50,[6],1.4 µM
same,Stability,Liver microsomes,Stable
same,concentration at 6 h,[7],0.192 µM
same,Kp at 6 h,[8],1.67
same,IC50,[2],0.091 µM
same,"remaining at 1 h, 1 µM",[9],28%
CC(=O)O[C@@H]([C@H]1C[C@@H](C)C2=C(O1)[C@H](O)[C@@]1(C)[C@@H]3CC[C@H]4C(C)(C)[C@@H](O[C@@H]5OC[C@@H](O)[C@H](O)[C@H]5O)CC[C@@]45C[C@@]35CC[C@]21C)C(C)(C)O,IC50,[28],0.061 µM
same,IC50,[29],2.7 µM
same,IC50,[30],0.1 µM
CC(=O)OC[C@H]1C[C@@H](C)[C@H]2[C@H](O1)[C@H](O)[C@@]1(C)[C@@H]3CC[C@H]4C(C)(C)[C@@H](O[C@H]5CN(C(=O)CC6CC6)CCO5)CC[C@@]45C[C@@]35CC[C@]21C,Activity,CHO-2B7 [31],66%
same,IC50,[2],0.24 µM
same,"remaining at 1 h, 1 µM",[9],23%
